Experimental findings from ChEMBL document CHEMBL3425443, “Improved angiostatic activity of dasatinib by modulation with hydrophobic chains” (ACS Med Chem Lett, 2015) are described below.

Usually IC50 stands for the concentration that inhibits the measured activity by half. Lower therefore signals greater potency. What is called inhibition is the relative decrease from the control value, in per cent.

For assay [1], the system named is Chorioallantoic membrane. As to the kind of experiment: Antiangiogenic activity in chicken embryo chorioallantoic membrane model assessed as inhibition of vasculature formation at 20 uM, iv dosed for 3 consecutive days by FITC-dextran fluorescence angiography. It is filed as functional, Gallus gallus.
The subject of assay [2] is A2780. Kind of assay: Cytotoxicity against human A2780 cells after 72 hrs by MTT assay. The following applies: A2780, 72 h. It is filed as functional, cell-based. An outline of the steps: (§1)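 Proliferation inhibition measured in human A2780 ovarian carcinoma, ECRF24 immortalized endothelial and HEK-293 embryonic kidney cells; IC50 values in μM reported as means ± SD.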
On the technique in general: Formazan colour is commonly taken as a measure of viable cells.

Assay [3] can be described thus: Cytotoxicity against human ECRF24 cells after 72 hrs by MTT assay. It is filed as functional, cell-based. The following applies: ECRF24, 72 h. An outline of the steps:
as §1

Assay [4] has as its system HEK293. As to the kind of experiment: Cytotoxicity against human HEK293 cells after 72 hrs by MTT assay. It is filed as cell-based. The following applies: HEK293, 72 h. In short, it runs like this: as §1
The nature of assay [5]: Angiostatic activity in human ECRF24 cells assessed as inhibition of cell migration at 50 uM after 7 hrs by laser scanner cytometry based wound closure assay. It is filed as functional. The following applies: ECRF24, 7 h. In short, it runs like this: (§2)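 ECRF24 endothelial monolayers wounded, then incubated 7 h with compound across a concentration range; wound closure quantified to give migration inhibition. Error bars are standard error of the mean; significance set at p < 0.05 and p < 0.01.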

Assay [6] deals with ECRF24. Kind of assay: Angiostatic activity in human ECRF24 cells assessed as inhibition of cell migration after 7 hrs by laser scanner cytometry based wound closure assay. It counts as functional. An outline of the steps:
as §2

Assay [7] in a line: Selectivity index, ratio of cytotoxic IC50 for HEK293 cells to antiangiogenic activity in chicken embryo chorioallantoic membrane model.

For `Cc1nc(Nc2ncc(C(=O)Nc3c(C)cccc3Cl)s2)cc(N2CCN(CCOC(=O)CCC(=O)OCCC(F)(F)C(F)(F)C(F)(F)C(F)(F)C(F)(F)C(F)(F)C(F)(F)C(F)(F)C(F)(F)C(F)(F)F)CC2)n1`, the “inhibition (INH)” value in assay [1] is 18%. For the same compound, the figures for the IC50 in assay [2], in assay [3] and in assay [4] were 90 µM, 24 µM and > 500 µM, respectively.

`Cc1nc(Nc2ncc(C(=O)Nc3c(C)cccc3Cl)s2)cc(N2CCN(CCO)CC2)n1.O` [DASATINIB]: the “inhibition (INH)” value in assay [1] was 8%. Moreover, the IC50 in assay [2] was 8.7 µM; in assay [3], 5.7 µM; in assay [4], 14.3 µM. Also, in assay [5], the inhibition at 50 µM was found to be 65%. The inhibition result in assay [6] is “Dose-dependent effect”.

For the compound `CCCCCCCCCCCCCCCCCCOC(=O)CCCC(=O)OCCN1CCN(c2cc(Nc3ncc(C(=O)Nc4c(C)cccc4Cl)s3)nc(C)n2)CC1`, the IC50 in assay [2] was 125 µM; in assay [3] it was 101 µM; in assay [4] it was > 500 µM.

With `CCCCCCCCCCOC(=O)CCCC(=O)OCCN1CCN(c2cc(Nc3ncc(C(=O)Nc4c(C)cccc4Cl)s3)nc(C)n2)CC1`, the IC50 in assay [2] amounted to 119 µM; in assay [3], 34 µM; in assay [4] it was 29 µM.

Turning to `CCCCCCCCCCCCOC(=O)CCC(=O)OCCN1CCN(c2cc(Nc3ncc(C(=O)Nc4c(C)cccc4Cl)s3)nc(C)n2)CC1`, the values for the IC50 in assay [2], in assay [3] and in assay [4] were 45 µM, 27 µM and > 500 µM, respectively.

Turning to `Cc1nc(Nc2ncc(C(=O)Nc3c(C)cccc3Cl)s2)cc(N2CCN(CCOC(=O)CCC(=O)OCCC(F)(F)C(F)(F)C(F)(F)C(F)(F)C(F)(F)C(F)(F)C(F)(F)C(F)(F)F)CC2)n1`, the IC50 in assay [2] is 118 µM; in assay [3], 96 µM; in assay [4], > 500 µM.

As to `CCCCCCCCCCOC(=O)CCC(=O)OCCN1CCN(c2cc(Nc3ncc(C(=O)Nc4c(C)cccc4Cl)s3)nc(C)n2)CC1`, the values for the IC50 in assay [2], in assay [3] and in assay [4] were 22.5 µM, 30 µM and 46 µM, respectively.

`CCCCCCCCCCCCCCCCCCOC(=O)CCC(=O)OCCN1CCN(c2cc(Nc3ncc(C(=O)Nc4c(C)cccc4Cl)s3)nc(C)n2)CC1`: the figures for the IC50 in assay [2], in assay [3] and in assay [4] were 108 µM, 105 µM and > 500 µM, respectively.

Take `Cc1nc(Nc2ncc(C(=O)Nc3c(C)cccc3Cl)s2)cc(N2CCN(CCOC(=O)CCCC(=O)OCCC(F)(F)C(F)(F)C(F)(F)C(F)(F)C(F)(F)C(F)(F)C(F)(F)C(F)(F)C(F)(F)C(F)(F)F)CC2)n1`: the results for the IC50 in assay [2], in assay [3] and in assay [4] were > 500 µM, 102 µM and > 500 µM, respectively.

In the case of `CCCCCCCCCCCCOC(=O)CCCC(=O)OCCN1CCN(c2cc(Nc3ncc(C(=O)Nc4c(C)cccc4Cl)s3)nc(C)n2)CC1`, the results for the IC50 in assay [2], in assay [3] and in assay [4] were 53 µM, 135 µM and > 500 µM, respectively.

For the compound `CCCCCCCCOC(=O)CCC(=O)OCCN1CCN(c2cc(Nc3ncc(C(=O)Nc4c(C)cccc4Cl)s3)nc(C)n2)CC1`, the IC50 in assay [2] came out at 10.6 µM; in assay [3] it was 7.8 µM; in assay [4], 52 µM.

On to `Cc1nc(Nc2ncc(C(=O)Nc3c(C)cccc3Cl)s2)cc(N2CCN(CCOC(=O)CCC(=O)OCCC(F)(F)C(F)(F)C(F)(F)C(F)(F)C(F)(F)C(F)(F)F)CC2)n1`, for which the values for the IC50 in assay [2], in assay [3] and in assay [4] were 130 µM, 122 µM and 58 µM, respectively.

Consider `Cc1nc(Nc2ncc(C(=O)Nc3c(C)cccc3Cl)s2)cc(N2CCN(CCOC(=O)CCCC(=O)OCCC(F)(F)C(F)(F)C(F)(F)C(F)(F)C(F)(F)C(F)(F)F)CC2)n1`, for which the figures for the IC50 in assay [2], in assay [3] and in assay [4] were 28.3 µM, > 500 µM and > 500 µM, respectively.

Consider `Cc1nc(Nc2ncc(C(=O)Nc3c(C)cccc3Cl)s2)cc(N2CCN(CCOC(=O)CCCC(=O)OCCC(F)(F)C(F)(F)C(F)(F)C(F)(F)C(F)(F)C(F)(F)C(F)(F)C(F)(F)F)CC2)n1`, for which the “inhibition (INH)” value in assay [1] was 45%. Besides, the IC50 in assay [2] is 121 µM; in assay [3] it was 57 µM; in assay [4], > 500 µM. The inhibition at 50 µM in assay [5] is 15%. For the same compound, the “Selectivity Index” value in assay [7] stood at 25. The inhibition result in assay [6] is “Dose-dependent effect”.

For `CCCCCCCCOC(=O)CCCC(=O)OCCN1CCN(c2cc(Nc3ncc(C(=O)Nc4c(C)cccc4Cl)s3)nc(C)n2)CC1`, the IC50 amounted to 12 µM in assay [2], 18 µM in assay [3] and 18 µM in assay [4].
